Source: ChEMBL document CHEMBL4406880, “Design, synthesis, and bioactivity of dihydropyrimidine derivatives as kinesin spindle protein inhibitors” (Bioorg Med Chem, 2019)

Legend:
Format in all cases: functional
SF-268 [1] = experiment: Growth inhibition of human SF268 cells assessed as cell viability at 1 uM incubated for 48 hrs by sulforhodamine B assay; conditions: SF-268, 48 h, read-out: Activity
Malme-3M = experiment: Growth inhibition of human MALME-3M cells assessed as cell viability at 1 uM incubated for 48 hrs by sulforhodamine B assay; conditions: read-out: Activity
SF-268 [2] = experiment: Growth inhibition of human SF268 cells assessed as cell viability at 0.1 uM incubated for 48 hrs by sulforhodamine B assay; conditions: SF-268, 48 h, read-out: Activity
SK-MEL-5 = experiment: Growth inhibition of human SK-MEL-5 cells assessed as cell viability at 1 uM incubated for 48 hrs by sulforhodamine B assay; conditions: SK-MEL-5, 48 h, read-out: Activity
BT-549 = experiment: Growth inhibition of human BT549 cells incubated for 48 hrs by sulforhodamine B assay; conditions: BT-549, 48 h
Procedure, shortened: (§1)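 NCI-60 five-dose mode: five tenfold dilutions (0.01, 0.1, 1, 10, 100 µM) are applied for 48 h to cells in RPMI 1640 with 5% FBS at 37 °C. Endpoint is TCA fixation with sulforhodamine B read at 515 nm. % growth comes from the 0 h and control absorbances. GI50 is the concentration giving a 50% reduction in net cell growth.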

HCC 2998 = experiment: Growth inhibition of human HCC2998 cells incubated for 48 hrs by sulforhodamine B assay; conditions: HCC 2998, 48 h; procedure, shortened: as §1
NCI-H23 = experiment: Growth inhibition of human NCI-H23 cells assessed as cell viability at 1 uM incubated for 48 hrs by sulforhodamine B assay; conditions: NCI-H23, 48 h, read-out: Activity
HCT-116 = experiment: Growth inhibition of human HCT116 cells assessed as cell viability at 0.1 uM incubated for 48 hrs by sulforhodamine B assay; conditions: HCT-116, 48 h, read-out: Activity
NCI-H522 = experiment: Growth inhibition of human NCI-H522 cells assessed as cell viability at 0.1 uM incubated for 48 hrs by sulforhodamine B assay; conditions: NCI-H522, 48 h, read-out: Activity
Hs-578T [3] = experiment: Growth inhibition of human Hs 578T cells assessed as cell viability at 1 uM incubated for 48 hrs by sulforhodamine B assay; conditions: read-out: Activity
SF-295 = experiment: Growth inhibition of human SF295 cells assessed as cell viability at 0.001 uM incubated for 48 hrs by sulforhodamine B assay relative to control; conditions: SF-295, 48 h, read-out: Activity
HOP-92 = experiment: Growth inhibition of human HOP92 cells assessed as cell viability at 0.001 uM incubated for 48 hrs by sulforhodamine B assay relative to control; conditions: HOP-92, 48 h, read-out: Activity
UACC-257 = experiment: Growth inhibition of human UACC257 cells assessed as cell viability at 0.1 uM incubated for 48 hrs by sulforhodamine B assay; conditions: UACC-257, 48 h, read-out: Activity
RXF 393 = experiment: Growth inhibition of human RXF393 cells assessed as cell viability at 0.1 uM incubated for 48 hrs by sulforhodamine B assay; conditions: RXF 393, 48 h, read-out: Activity
A498 = experiment: Growth inhibition of human A498 cells assessed as cell viability at 1 uM incubated for 48 hrs by sulforhodamine B assay; conditions: A498, 48 h, read-out: Activity; procedure, shortened: as §1
M14 [4] = experiment: Growth inhibition of human M14 cells assessed as cell viability at 100 uM incubated for 48 hrs by sulforhodamine B assay; conditions: M14, 48 h, read-out: Activity
K562 = experiment: Growth inhibition of human K562 cells assessed as cell viability at 0.1 uM incubated for 48 hrs by sulforhodamine B assay; conditions: K562, 48 h, read-out: Activity
SK-OV-3 = experiment: Growth inhibition of human SKOV3 cells assessed as cell viability at 0.1 uM incubated for 48 hrs by sulforhodamine B assay; conditions: SK-OV-3, 48 h, read-out: Activity
A549 [5] = experiment: Growth inhibition of human A549/ATCC cells assessed as cell viability at 1 uM incubated for 48 hrs by sulforhodamine B assay; conditions: A549, 48 h, read-out: Activity; procedure, shortened: as §1
NCI-H322M = experiment: Growth inhibition of human NCI-H322M cells incubated for 48 hrs by sulforhodamine B assay
Procedure, shortened: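 NCI-60 five-dose assay, SRB end-point, same culture conditions. Compound is tested at tenfold dilutions of 0.01, 0.1, 1, 10 and 100 µM for 48 h at 37 °C, with DMSO/PBS vehicle controls. Percentage growth at each concentration is taken against untreated cells and a time-zero plate. GI50 is 50% net growth decrease, TGI is total growth inhibition, and LC50 is 50% loss of initial cells.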

A549 [6] = experiment: Growth inhibition of human A549/ATCC cells assessed as cell viability at 0.001 uM incubated for 48 hrs by sulforhodamine B assay relative to control; conditions: A549, 48 h, read-out: Activity
OVCAR-3 = experiment: Growth inhibition of human OVCAR3 cells assessed as cell viability at 100 uM incubated for 48 hrs by sulforhodamine B assay; conditions: OVCAR-3, 48 h, read-out: Activity
Hs-578T [7] = experiment: Growth inhibition of human Hs 578T cells assessed as cell viability at 0.001 uM incubated for 48 hrs by sulforhodamine B assay relative to control; conditions: read-out: Activity
UACC-62 = experiment: Growth inhibition of human UACC62 cells assessed as cell viability at 100 uM incubated for 48 hrs by sulforhodamine B assay; conditions: UACC-62, 48 h, read-out: Activity
PC-3 = experiment: Growth inhibition of human PC3 cells incubated for 48 hrs by sulforhodamine B assay; conditions: PC-3, 48 h
Procedure, shortened: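 NCI-60 five-dose SRB assay. Cells were exposed for 48 h to tenfold dilutions of 0.01, 0.1, 1, 10 and 100 µM, in RPMI 1640 with 5% FBS. Plates fixed with TCA at the time of drug addition served as the time-zero reference. GI50 is the concentration giving a 50% reduction in net growth. TGI is total growth inhibition. LC50 is a net 50% loss of the initial cells.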

MCF7 = experiment: Growth inhibition of human MCF7 cells assessed as cell viability at 0.1 uM incubated for 48 hrs by sulforhodamine B assay; conditions: MCF7, 48 h, read-out: Activity
M14 [8] = experiment: Growth inhibition of human M14 cells assessed as cell viability at 0.1 uM incubated for 48 hrs by sulforhodamine B assay; conditions: M14, 48 h, read-out: Activity
[9] = read-out: LC50 (the source's name)
[10] = read-out: pLC50 (the source's name) (converted)

CC1=C(C(=O)OCc2ccccc2)C(c2ccc3c(c2)OCO3)n2c(nc3ccccc32)N1 (racemic)
viability at 1 µM (SF-268 [1]): 32%
viability at 1 µM (Malme-3M): 30%
viability at 0.1 µM (SF-268 [2]): 94%
viability at 1 µM (SK-MEL-5): 32%
GI50 (BT-549; read-out: GI50): 0.92 µM
CC50 (BT-549; [9]): > 100 µM
TGI (BT-549; read-out: TGI): > 100 µM
GI50 (BT-549; read-out: pGI50 (converted)): 0.912 µM
CC50 (BT-549; [10]): > 100 µM
TGI (BT-549; read-out: pTGI): > 100 µM
GI50 (HCC 2998; read-out: GI50): 11 µM
LC50 (HCC 2998; read-out: LC50): > 100 µM
TGI (HCC 2998; read-out: TGI): > 100 µM
GI50 (HCC 2998; read-out: pGI50 (converted)): 11 µM
LC50 (HCC 2998; read-out: pLC50 (converted)): > 100 µM
TGI (HCC 2998; read-out: pTGI): > 100 µM
viability at 1 µM (NCI-H23): 54%
viability at 0.1 µM (HCT-116): 100%
viability at 0.1 µM (NCI-H522): 57%
viability at 1 µM (Hs-578T [3]): 5%
viability at 0.001 µM (SF-295): 87%
viability at 0.001 µM (HOP-92): 67%
viability at 0.1 µM (UACC-257): 91%
viability at 0.1 µM (RXF 393): 90%
viability at 1 µM (A498): 15%
viability at 100 µM (M14 [4]): 24%
viability at 0.1 µM (K562): 82%
viability at 0.1 µM (SK-OV-3): 97%
viability at 1 µM (A549 [5]): 40%
LC50 (concentration killing 50% of initial cells) (NCI-H322M; read-out: LC50): > 100 µM
TGI (NCI-H322M; read-out: TGI): > 100 µM
LC50 (concentration killing 50% of initial cells) (NCI-H322M; read-out: pLC50 (converted)): > 100 µM
TGI (NCI-H322M; read-out: pTGI): > 100 µM
viability at 0.001 µM (A549 [6]): 95%
viability at 100 µM (OVCAR-3): -10%
viability at 0.001 µM (Hs-578T [7]): 87%
viability at 100 µM (UACC-62): 30%
GI50 (PC-3; read-out: GI50): 0.55 µM
CC50 (PC-3; [9]): > 100 µM
TGI (PC-3; read-out: TGI): > 100 µM
GI50 (PC-3; read-out: pGI50 (converted)): 0.55 µM
CC50 (PC-3; [10]): > 100 µM
TGI (PC-3; read-out: pTGI): > 100 µM
viability at 0.1 µM (MCF7): 87%
viability at 0.1 µM (M14 [8]): 90%
